Assay results: ChEMBL document CHEMBL4024793, “Development of Stem-Cell-Mobilizing Agents Targeting CXCR4 Receptor for Peripheral Blood Stem Cell Transplantation and Beyond” (J Med Chem, 2018)
pIC50: −log10 of the molar value.

Tests used:
[1] = Acute toxicity in sc dosed C57BL/6 mouse assessed as maximum tolerated dose by measuring mortality; type: organism-based; conditions: in vivo
Summary of the method: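 Male C57BL/6 or ICR mice (n = 3/group) dosed subcutaneously with escalating doses, low to high; MTD taken as highest dose giving zero mortality (0/3).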

[2] = target: C-X-C chemokine receptor type 6 (Homo sapiens) (UniProt O00574); experiment: Antagonist activity at human CXCR6 at 10 uM preincubated for 30 mins followed agonist addition measured after 30 to 60 mins by cAMP assay; type: functional
C-X-C chemokine receptor type 6 (Homo sapiens), sequence (O00574 whole entry, looked up): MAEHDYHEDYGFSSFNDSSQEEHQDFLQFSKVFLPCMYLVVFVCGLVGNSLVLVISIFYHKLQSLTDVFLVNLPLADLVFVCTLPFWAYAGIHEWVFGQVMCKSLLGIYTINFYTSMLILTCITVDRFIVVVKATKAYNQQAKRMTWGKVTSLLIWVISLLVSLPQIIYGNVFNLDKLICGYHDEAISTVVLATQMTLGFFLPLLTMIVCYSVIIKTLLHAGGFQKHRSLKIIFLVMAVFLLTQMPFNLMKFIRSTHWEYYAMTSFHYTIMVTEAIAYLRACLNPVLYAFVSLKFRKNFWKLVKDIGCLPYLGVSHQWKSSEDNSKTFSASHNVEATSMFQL
Summary of the method: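 GPCR cAMP assay with a single test concentration of 10 μM; result expressed as percentage inhibition for each chemokine receptor.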

Mus musculus = experiment: Induction of hematopoietic stem cell mobilization in C57BL/6 mouse assessed as induction of movement of HSCs and EPCs into peripheral circulation at 35 mg/kg, sc measured after 2 hrs by flow cytometric analysis relative to control; type: functional
[3] = target: Voltage-dependent N-type calcium channel subunit alpha-1B (Rattus norvegicus) (UniProt Q02294); experiment: Displacement of [125I]omega-conotoxin GVIA from rat brain Cav2.2 at 10 uM after 30 mins by scintillation counting
Voltage-dependent N-type calcium channel subunit alpha-1B (Rattus norvegicus), sequence (Q02294 whole entry, looked up): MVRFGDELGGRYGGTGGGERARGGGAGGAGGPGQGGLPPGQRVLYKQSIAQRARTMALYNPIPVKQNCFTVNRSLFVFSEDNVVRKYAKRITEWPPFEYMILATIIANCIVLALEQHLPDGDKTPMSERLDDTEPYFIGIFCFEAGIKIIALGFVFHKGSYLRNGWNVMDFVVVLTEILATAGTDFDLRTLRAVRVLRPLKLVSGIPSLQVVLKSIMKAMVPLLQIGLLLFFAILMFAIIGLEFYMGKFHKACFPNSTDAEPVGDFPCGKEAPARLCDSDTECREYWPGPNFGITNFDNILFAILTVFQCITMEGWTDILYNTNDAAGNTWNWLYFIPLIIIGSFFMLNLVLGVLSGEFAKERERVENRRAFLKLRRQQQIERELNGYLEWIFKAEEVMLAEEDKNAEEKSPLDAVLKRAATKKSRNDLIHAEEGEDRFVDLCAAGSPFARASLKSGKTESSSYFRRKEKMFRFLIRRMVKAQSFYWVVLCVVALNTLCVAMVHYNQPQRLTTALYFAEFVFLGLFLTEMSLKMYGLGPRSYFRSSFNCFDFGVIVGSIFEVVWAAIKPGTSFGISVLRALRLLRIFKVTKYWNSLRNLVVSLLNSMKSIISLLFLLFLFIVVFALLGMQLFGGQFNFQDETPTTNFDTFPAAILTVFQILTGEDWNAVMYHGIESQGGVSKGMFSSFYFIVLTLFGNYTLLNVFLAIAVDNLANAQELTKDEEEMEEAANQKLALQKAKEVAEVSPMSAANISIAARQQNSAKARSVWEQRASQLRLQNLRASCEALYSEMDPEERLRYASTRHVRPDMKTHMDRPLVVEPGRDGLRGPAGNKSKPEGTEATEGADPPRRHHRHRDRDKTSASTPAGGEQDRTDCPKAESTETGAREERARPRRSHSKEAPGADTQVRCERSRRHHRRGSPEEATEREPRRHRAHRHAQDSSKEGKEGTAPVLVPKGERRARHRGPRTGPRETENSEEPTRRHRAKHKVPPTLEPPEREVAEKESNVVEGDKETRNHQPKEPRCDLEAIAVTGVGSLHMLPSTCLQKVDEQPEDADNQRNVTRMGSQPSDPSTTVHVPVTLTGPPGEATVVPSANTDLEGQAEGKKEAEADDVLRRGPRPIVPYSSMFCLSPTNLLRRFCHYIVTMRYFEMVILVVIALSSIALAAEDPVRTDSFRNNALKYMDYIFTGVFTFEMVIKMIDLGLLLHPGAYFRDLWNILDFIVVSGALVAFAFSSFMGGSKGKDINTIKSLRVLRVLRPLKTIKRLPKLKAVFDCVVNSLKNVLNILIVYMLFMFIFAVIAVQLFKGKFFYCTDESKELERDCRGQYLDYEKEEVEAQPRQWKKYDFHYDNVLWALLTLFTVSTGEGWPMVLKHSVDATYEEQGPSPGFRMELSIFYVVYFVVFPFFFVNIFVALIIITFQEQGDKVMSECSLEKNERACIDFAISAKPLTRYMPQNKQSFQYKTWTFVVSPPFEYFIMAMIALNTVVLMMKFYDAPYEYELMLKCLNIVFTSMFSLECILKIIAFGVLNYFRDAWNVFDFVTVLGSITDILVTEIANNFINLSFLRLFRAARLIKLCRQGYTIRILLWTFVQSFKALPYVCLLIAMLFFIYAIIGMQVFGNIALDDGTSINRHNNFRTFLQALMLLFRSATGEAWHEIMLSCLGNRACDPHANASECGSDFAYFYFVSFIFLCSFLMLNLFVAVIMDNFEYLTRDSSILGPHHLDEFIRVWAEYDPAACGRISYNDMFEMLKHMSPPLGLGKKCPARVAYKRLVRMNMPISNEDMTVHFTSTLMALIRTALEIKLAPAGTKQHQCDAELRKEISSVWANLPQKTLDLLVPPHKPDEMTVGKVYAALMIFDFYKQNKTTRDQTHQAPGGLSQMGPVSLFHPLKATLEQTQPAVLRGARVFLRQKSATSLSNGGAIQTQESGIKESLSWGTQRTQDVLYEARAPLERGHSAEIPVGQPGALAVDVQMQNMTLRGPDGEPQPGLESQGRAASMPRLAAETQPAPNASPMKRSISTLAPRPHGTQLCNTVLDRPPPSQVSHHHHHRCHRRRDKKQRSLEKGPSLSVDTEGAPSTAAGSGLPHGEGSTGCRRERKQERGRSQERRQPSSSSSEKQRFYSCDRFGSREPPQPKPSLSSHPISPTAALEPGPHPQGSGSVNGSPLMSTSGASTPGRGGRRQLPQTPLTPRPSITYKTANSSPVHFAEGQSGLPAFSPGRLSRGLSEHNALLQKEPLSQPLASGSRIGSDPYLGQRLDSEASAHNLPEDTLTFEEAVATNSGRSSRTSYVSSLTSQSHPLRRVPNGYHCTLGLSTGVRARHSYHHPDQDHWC

Cytochrome P450 3A4 = Cytochrome P450 3A4 (Homo sapiens, UniProt P08684); experiment: Inhibition of human liver microsomal CYP3A4; type: ADME
Cytochrome P450 3A4, sequence (P08684 whole entry): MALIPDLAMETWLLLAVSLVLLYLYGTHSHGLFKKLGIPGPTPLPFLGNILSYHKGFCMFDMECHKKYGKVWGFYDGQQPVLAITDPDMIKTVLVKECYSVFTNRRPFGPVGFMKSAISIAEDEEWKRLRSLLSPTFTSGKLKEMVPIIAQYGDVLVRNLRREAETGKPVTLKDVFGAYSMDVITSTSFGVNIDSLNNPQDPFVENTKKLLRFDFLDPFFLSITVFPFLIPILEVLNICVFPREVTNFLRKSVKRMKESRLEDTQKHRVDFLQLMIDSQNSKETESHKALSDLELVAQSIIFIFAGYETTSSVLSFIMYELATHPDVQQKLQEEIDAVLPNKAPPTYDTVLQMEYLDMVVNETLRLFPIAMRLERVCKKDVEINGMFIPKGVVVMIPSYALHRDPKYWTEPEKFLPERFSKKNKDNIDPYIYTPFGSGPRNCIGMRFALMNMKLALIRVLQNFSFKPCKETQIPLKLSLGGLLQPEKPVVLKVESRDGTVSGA

Rattus norvegicus = experiment: Cardiotoxicity in Sprague-Dawley rat assessed as effect on heart size at 50 mg/kg/day, sc administered for 14 days relative to control; type: toxicity, organism-based; conditions: in vivo, 336 h
Summary of the method: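 Non-GLP 14-day repeated-dose study in SD rats given 50 mg/kg/day SC. Major organs (liver, kidney, lung, heart) compared with vehicle for size, weight and colour. Blood analysed for hematological and biochemical parameters.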

Cc1cc(NC2CCN(C(=O)CCNCC(=O)O)CC2)nc(NCc2cn(CCCNCCCNC3CCCCC3)nn2)n1
MTD [1]: 75 mg/kg
Efficacy [2]: -3.9%
fold change (FC) (Mus musculus): 7
inhibition [3]: 73%
pIC50 (Cytochrome P450 3A4): < 4.00
Activity (Rattus norvegicus): Non-Toxic
